Hits are enriched below; roughly 3.5% of the tested compounds scored in any of these assays.
MrgX1 agonist: agonists of human MrgX1 receptor, primary screen, HEK293 cells, Fluo-4 calcium flux. Fluo-4 calcium fluorescence, agonist mode; stronger effect = higher value. B-score at 10 µM. 0.44% of 310,000 active. Mas-related G-protein coupled receptor member X1 (Homo sapiens), Q96LB2;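 active = calcium response B-score plate-corrected fluorescence ratio at least 3 library SD, with starting fluorescence B-score inside 5 SD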
Target sequence (Q96LB2 whole entry, looked up): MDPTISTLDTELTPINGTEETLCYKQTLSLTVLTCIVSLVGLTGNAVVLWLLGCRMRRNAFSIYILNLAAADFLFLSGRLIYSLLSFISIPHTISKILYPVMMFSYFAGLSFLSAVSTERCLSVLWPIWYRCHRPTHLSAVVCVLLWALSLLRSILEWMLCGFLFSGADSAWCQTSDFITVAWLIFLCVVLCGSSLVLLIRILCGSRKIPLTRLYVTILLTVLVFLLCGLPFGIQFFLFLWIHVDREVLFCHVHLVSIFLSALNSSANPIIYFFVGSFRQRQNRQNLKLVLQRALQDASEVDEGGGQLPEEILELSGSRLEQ
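Test system: HEK293 cells stably expressing human MrgX1 receptor; amount: 15,000 cells per well; doses: compound delivered in addition one of three; times: overnight plating before 1 h dye loading; detection: Fluo-4 NW calcium-flux fluorescence, kinetic read; read-out basis: B-scored fluorescence response ratio; controls: positive and negative controls per plate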
RGS4 block: RGS4 inhibitors, primary screen, cell-based, HEK293 M3R inducible RGS4, calcium flux; Regulator of G-protein signaling 4 (Homo sapiens), P49798; Fluo-4 calcium flux; stronger effect = higher value; triggered by carbachol at its EC20; B-score at 10 µM; 0.45% of 310,000 active; AID 463165, 2010;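 active = B-score, a plate-corrected calcium signal, over three deviations above library mean, with baseline fluorescence within five deviations of library mean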;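 also: RGS4 expression induced by doxycycline in cells with stable M3 receptor; B-score is computed from the integrated fluorescence ratio over baseline after carbachol; higher B-score means a larger calcium signal and so more RGS4 inhibition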
Target sequence (P49798 whole entry, looked up): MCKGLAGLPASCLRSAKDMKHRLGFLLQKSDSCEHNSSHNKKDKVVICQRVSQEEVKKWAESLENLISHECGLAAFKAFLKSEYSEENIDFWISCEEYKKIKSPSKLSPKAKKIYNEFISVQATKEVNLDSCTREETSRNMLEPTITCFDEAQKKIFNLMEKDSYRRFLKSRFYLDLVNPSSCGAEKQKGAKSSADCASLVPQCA
RGS4 act: RGS4 potentiators or activators, primary screen, cell-based, HEK293 M3R inducible RGS4, calcium flux; carbachol calcium flux Fluo4; stronger effect = lower value; B-score at 10 µM; 0.92% of 310,000 active; AID 463111, 2010;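 active = B-score of the integrated calcium signal more than 4 SD below the library mean, with starting fluorescence not abnormally high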;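 also: negative B-score means reduced calcium response which marks RGS4 activation or potentiation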
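Reagent: ECmax carbachol challenge; Test system: M3R-expressing HEK293 line, RGS4 induced by doxycycline; Schedule: overnight RGS4 induction, 30 min dye load 37 °C, 20 min compound RT; Detection: calcium dye Fluo4 fluorescence; Read-out: Agonist-evoked peak-minus-minimum fluorescence over baseline, integrated ratio, B score.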
MrgX1 antag: antagonists of human MrgX1 receptor, primary screen, HEK293 cells, Fluo-4 calcium flux; Mas-related G-protein coupled receptor member X1 (Homo sapiens), Q96LB2; BAM8-22 antagonism; stronger effect = lower value; B-score at 10 µM; 1.3% of 310,000 active; AID 588676, 2011;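 active = calcium-response B-score plate-corrected more than 3 library SD below zero, starting fluorescence within 5 deviations, no agonist response on first addition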;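 also: peak minus trough fluorescence over baseline after final BAM8-22 challenge near maximal dose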
MrgX1 PAM: positive allosteric modulators of MrgX1, primary screen, HEK293 cells, Fluo-4 calcium flux | Mas-related G-protein coupled receptor member X1 (Homo sapiens), Q96LB2 | B-score at 10 µM | 0.63% of 310,000 active | FDSS; stronger effect = higher value | AID 588675, 2011;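 active = plate-corrected calcium response at least 3 library SD above typical, normal starting fluorescence, not activating the receptor alone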;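 also: compound read alongside a low EC10 to EC30 dose of BAM8-22 agonist; peak minus trough fluorescence over baseline measured at the second addition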
MrgX1 ant reconf: MrgX1 receptor antagonists, duplicate retest, confirmation, HEK293 cells, Fluo-4 calcium flux. shares compounds with MrgX1 antag. BAM8-22 calcium flux; stronger effect = lower value. remaining BAM8-22 calcium response % of control (stronger effect = lower value), % at 10 µM. 19% of 2,300 active;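 active = remaining agonist calcium response no higher than 100% minus 3 SD of agonist-only control wells, with starting fluorescence near control levels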;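 also: agonist BAM8-22 given at a near maximal EC90 to ECmax level; peak minus minimum fluorescence divided by baseline after agonist addition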
HEK293 Ca flux: nonspecific calcium signal in parental HEK293, confirmation, counter-screen for MrgX1 antagonist project, parental HEK293 cells, Fluo-4 calcium flux; shares compounds with MrgX1 antag; Fluo-4 calcium fluorescence, FDSS; fluorescence ratio F(max-min)/F0 at 10 µM; 2% of 4,000 active; AID 624111, 2012;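 active = duplicate-averaged calcium fluorescence ratio at least three times the standard deviation of buffer wells, a nonspecific response in parental cells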
HEK293 Ca counter: calcium response in parental HEK293 cells, primary screen, counter-screen for MrgX1 allosteric activator project, cell-based, Fluo-4 calcium flux, duplicate | fluorescence ratio F(max-min)/F0 at 10 µM | Fluo-4 fluorescence ratio; stronger effect = higher value | AID 624114, 2012 | shares compounds with MrgX1 antag | 0.4% of 4,000 active;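 active = calcium fluorescence ratio, averaged over duplicates, at least 3 SD of the buffer-well ratio, meaning a nonspecific response in receptor-free cells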;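 also: untransfected parental HEK293 lacking MrgX1 used as counterscreen for MrgX1 allosteric activators; fluorescence change taken during the second addition on a kinetic imager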
HEK293 Ca cntr2: calcium response in parental HEK293 cells, primary screen, counter-screen for MrgX1 agonist project, cell-based, Fluo-4 calcium flux, duplicate, agonist mode. shares compounds with MrgX1 antag. fluorescence ratio F(max-min)/F0 at 10 µM. 8.7% of 4,000 active. Fluo-4 calcium fluorescence (FDSS); stronger effect = higher value;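 active = calcium fluorescence ratio at least three times the spread of buffer wells, meaning a non-specific response in parental cells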
Numbers stand for hits; n = inactive; x = no result given.

SMILES	MrgX1 agonist	RGS4 block	RGS4 act	MrgX1 antag	MrgX1 PAM	MrgX1 ant reconf	HEK293 Ca flux	HEK293 Ca counter	HEK293 Ca cntr2
O=C(Cc1ccccc1)NC(NC(=O)Cc1ccccc1)c1cccc([N+](=O)[O-])c1	n	n	n	n	n	x	x	x	x
COc1cc(OC)cc(C(=O)N2CCN(C3CCN(Cc4ccccc4)CC3)CC2)c1	n	n	n	n	n	x	x	x	x
COc1cc(NC(=O)c2cccs2)c(C(=O)OCC(=O)NC(=O)NC(C)(C)C)cc1OC	n	n	n	-4.6	n	81%	n	n	n
CC(C(=O)NCc1ccc(F)cc1)n1ccc2cc(S(=O)(=O)N3CCCC3)ccc21 (stereo not drawn)	n	n	n	n	n	x	x	x	x
Cc1sc2ncnc(SCC(=O)NNC(=O)COc3cccc4ccccc34)c2c1C	n	n	n	n	n	x	x	x	x
COC(=O)CCNC(=O)Cc1c(C)n(C(=O)c2ccc(Cl)cc2)c2ccc(OC)cc12	n	n	n	n	n	x	x	x	x
CCCCNc1nc(CC(C)=O)ns1	n	n	n	-6.6	n	n	n	n	n
O=S(=O)(Nc1nc(-c2ccccc2)cs1)c1cccc(C(F)(F)F)c1	n	n	n	-7.4	n	n	n	n	n
CCCn1c(SCc2cc(=O)oc3ccc4ccccc4c23)n[nH]c1=O	n	n	n	n	n	x	x	x	x
CCCC1(C)NC(=O)c2ccccc2O1 (stereo not drawn)	n	n	n	-4.9	n	n	n	n	n
Cc1cc(NC(=O)C2CC(=O)N(c3ccccc3)C2)no1 (stereo not drawn)	n	n	n	-4.6	n	85%	n	n	n
Cc1ccc(C(=O)Nc2ccc3c(c2)C(=O)N(C)C3=O)c(C)c1	n	n	n	-6.8	n	n	n	n	n
CN(C)S(=O)(=O)c1ccc(N2CCCC2)c(C(=O)Nc2ccc(C(N)=O)cc2)c1	n	n	n	n	n	x	x	x	x
CC(NC(=O)/C=C/c1ccco1)c1nc2ccccc2n1Cc1c(Cl)cccc1Cl (stereo not drawn)	n	n	n	n	n	x	x	x	x
Cc1cc2cc(C)c(SCC(=O)NCc3ccco3)nc2cc1C	n	n	n	n	n	x	x	x	x
COc1ccccc1-c1coc2cc(OC(=O)N3CCOCC3)ccc2c1=O	n	n	n	n	n	x	x	x	x
CC(O)CNc1nc2ccccc2n1CC(=O)NCC(F)(F)F (stereo not drawn)	n	n	n	n	n	x	x	x	x
CCOc1cc(CN2CCCCC2)ccc1OC	n	n	n	n	n	x	x	x	x
Cc1ccc(CNC(=O)N[C@@H](Cc2ccccc2)C(=O)O)cc1	n	n	n	-7.2	n	n	n	n	n
NS(=O)(=O)c1ccc(Oc2ccc(S(N)(=O)=O)cc2)cc1	n	n	n	n	n	x	x	x	x
CCn1c(=N)n(CC(=O)c2ccco2)c2ccccc21	n	n	n	n	n	x	x	x	x
COC(=O)C1=C(C)NC(=O)C1(Nc1ccc(Cl)cn1)C(F)(F)F (stereo not drawn)	n	n	n	-4.6	n	n	n	n	n
CC(C)(C)C(=O)CSc1ncnc2sc3c(c12)CCC3	n	n	n	-9.68	n	n	n	n	n
O=C(CCSc1ccccc1)NCc1cccnc1	n	n	n	-5.5	n	85%	n	n	n
O=C(Nc1ccccc1N1CCCCC1)c1ccc(-c2cccc(Cl)c2)o1	n	n	n	n	n	x	x	x	x
SMILES	MrgX1 agonist	RGS4 block	RGS4 act	MrgX1 antag	MrgX1 PAM	MrgX1 ant reconf	HEK293 Ca flux	HEK293 Ca counter	HEK293 Ca cntr2
COc1ccc(C(CNC(=O)c2cc(C)on2)N(C)C)cc1 (stereo not drawn)	n	n	n	n	n	x	x	x	x
O=C(c1cccc([N+](=O)[O-])c1)N1CC2C3C=CC(C3)C2C1 (stereo not drawn)	n	n	n	n	n	x	x	x	x
O=S(=O)(c1ccc(F)cc1)N1CCC(N2CCCCCC2)CC1	n	n	n	-11	n	n	n	n	n
CN(CC(=O)Nc1c(Cl)cccc1Cl)C(=O)C1CSC2(C)CCC(=O)N12 (stereo not drawn)	n	n	n	-6.8	n	n	n	n	n
O=C(NC(=S)NNC(=O)[C@H]1C[C@@H]1c1ccccc1)c1ccc(F)cc1	n	n	n	n	n	x	x	x	x
Cc1cccc(CCNC(=O)CN(C)S(=O)(=O)c2cnc[nH]2)c1	n	n	n	n	n	x	x	x	x
Cc1nc(CNS(=O)(=O)c2ccccc2F)cs1	n	n	n	-4.6	n	n	n	n	n
O=C1CCc2cc(S(=O)(=O)N3CCN(c4ccccc4F)CC3)ccc2N1	n	n	n	-5	n	n	n	n	n
Cc1cccc(C)c1NC(=O)NNC(=O)c1cc(C(C)(C)C)nn1Cc1ccccc1	n	n	n	n	n	x	x	x	x
CCOc1ncccc1C(=O)OCC(=O)NCc1ccc2c(c1)OCO2	n	n	n	-4.9	n	n	n	n	n
Cc1cccc2cc(CN(Cc3ccco3)S(=O)(=O)c3ccc4c(c3)OCCO4)c(=O)[nH]c12	n	n	n	n	n	x	x	x	x
Nn1c(SCC(=O)NC2CCCCC2)nnc1C1CC1	n	n	n	n	n	x	x	x	x
COc1ccc(C2=CC(c3ccc(C)cc3)n3nnnc3N2)cc1 (stereo not drawn)	n	n	n	n	n	x	x	x	x
CN(C)/C=N/c1nc(-c2ccc3c(c2)OCO3)cs1	n	n	n	-6.4	n	n	n	n	n
CSc1ncccc1C(=O)Nc1nnc(C2CC2)s1	n	n	n	-4.6	n	n	n	n	n
CC(C)(C)NC(=O)c1cccc(NC(=O)c2ccc3c(c2)C(=O)N(C(C)(C)C)C3=O)c1	n	n	-7.1	-11	n	79%	n	n	n
CC(NC(=O)Cn1cnnn1)C12CC3CC(CC(C3)C1)C2 (stereo not drawn)	n	n	n	-6.8	n	n	n	n	n

Screens (PubChem)
